Records with an inconclusive call do not appear. The source made the active and inactive calls.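 The calls were made as follows: active = viability under 80% at one or more tested concentrations, read as toxic; inconclusive = replicate runs disagree on whether the viability cutoff is met; inactive = viability stays at 80% or higher at every dose.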
System: not listed separately
Assay: viability loss in Vero E6 cells – cell-based, set 3, cytotoxicity control for PfM17LAP inhibitor project, dose response (AID 602317)
Conditions: Vero E6 viability, CellTiter-Glo luminescence, 72 h; at 50 µM (top of the series)
In short: (§1)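 assay system = Vero E6 cell line | schedule = 72 h compound treatment, 37 °C | measured by = CellTiter-Glo luminescence | evaluation = % viability and CC50, 4-parameter fit | benchmarks = DMSO vehicle wells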

Row | SMILES | viability
1 | CC(C)(C(=O)NO)c1ccccc1 | 104% (inactive)
2 | CCCCOc1ccc(CC(=O)O)cc1 | 95.5% (inactive)
3 | CCCCOc1ccc(CNc2c(N(C)O)c(=O)c2=O)cc1 | 91% (inactive)
4 | CCCCOc1cccc(CC(=O)OC)c1 | 99.7% (inactive)
5 | CCCOc1ccc(CC(=O)O)cc1 | 81.1% (inactive)
6 | COc1ccc(CC(=O)NO)cc1 | 102% (inactive)
7 | Cc1ccc(CC(=O)NO)cc1 | 104% (inactive)
8 | CCCCOc1ccc(C(C)(C)C(=O)NO)cc1 | 81.2% (inactive)
9 | COc1ccc(CCCN2CCN(C)CC2)cc1OC | 99.5% (inactive)
10 | Oc1ccc(CCNc2ccnc3ccccc23)cc1O | 95.5% (inactive)
11 | CN1CCN(c2nc(-c3ccc(O)c(O)c3)cs2)CC1 | 97.9% (inactive)
12 | COC(=O)Cc1ccc(OCCN(C)C)cc1 | 98.9% (inactive)
13 | O=C(NCc1ccc2c(c1)OCO2)C1CCN(S(=O)(=O)c2ccc(Br)s2)CC1 | 95.4% (inactive)
14 | CCCOc1ccc(CC(=O)OC)cc1 | 100% (inactive)
15 | CN(C)CCOc1ccc(CC(=O)O)cc1 | 98.8% (inactive)
16 | COC(=O)Cc1ccc(OCC(C)C)cc1 | 109% (inactive)
17 | Oc1ccc(-c2csc(Nc3ncccn3)n2)cc1O | 87.7% (inactive)
18 | CCCCOc1ccc(CNc2c(N(O)Cc3ccccc3)c(=O)c2=O)cc1 | 95.5% (inactive)
19 | COc1ccc(CCN(C)c2ccnc3ccccc23)cc1OC | 84.9% (inactive)
20 | CN1CCN(CCc2ccc(O)c(O)c2)CC1 | 102% (inactive)
21 | CCC(C)Oc1ccc(CC(=O)OC)cc1 (stereo unspecified) | 93% (inactive)
22 | CC[C@H](C)[C@H](NS(=O)(=O)c1ccc(Br)s1)C(=O)NCc1ccc2c(c1)OCO2 | 107% (inactive)
23 | CN1CCN(CCCc2ccc(O)c(O)c2)CC1 | 96% (inactive)
24 | CCCCOc1ccc(C(C)(C)C(=O)O)cc1 | 98.2% (inactive)
25 | O=C(NO)c1cccc2ccccc12 | 84.7% (inactive)
26 | CCCCOc1ccc(C(C)C(=O)O)cc1 (stereo unspecified) | 90.8% (inactive)
27 | CCOc1ccc(CC(=O)NO)cc1 | 96.8% (inactive)
28 | CCCCOc1ccc(C(C)C(=O)OC)cc1 (stereo unspecified) | 97.4% (inactive)
29 | CCCOc1ccc(CC(=O)NO)cc1 | 91.5% (inactive)

System: Vero E6 viability, CellTiter-Glo luminescence, 72 h
Assay: as above
Conditions: not given
In short: as §1

Row | SMILES | CC50
30 | O=C(Cc1ccc(OCc2ccccc2)cc1)NO | 48.5 µM
31 | CCCCCCCCCC(=O)NO | 31 µM
32 | CCCCOc1ccc(CCC(=O)NO)cc1 | 34.1 µM
33 | CCCCOc1ccc(CN(O)C(=O)c2ccccc2)cc1 | 20.9 µM
34 | CC[C@H](C)[C@H](NS(=O)(=O)c1ccc(Br)s1)C(=O)NCc1ccc(Cl)cc1 | 46.4 µM
35 | CCc1ccc(NC(=O)Cc2nc(-c3ccc(O)c(O)c3)cs2)cc1 | 42.2 µM
36 | CCCCOc1ccc(CC(=O)N(C)O)cc1 | 44.6 µM
37 | CCCCOc1ccc(C(C)C(=O)NO)cc1 (stereo unspecified) | 40.8 µM
38 | Oc1ccc(CCNC(c2ccccc2)c2ccccc2)cc1O | 38.7 µM
39 | COc1ccc(CCN(C)c2c3ccccc3nc3ccccc23)cc1OC | 40.8 µM
40 | CC[C@H](C)[C@H](NC(=O)c1ccc(C(C)(C)C)cc1)C(=O)NCc1ccc2c(c1)OCO2 | 38.2 µM
41 | COc1ccc(CCNC(c2ccccc2)c2ccccc2)cc1OC | 45.8 µM
42 | Oc1ccc(CCNc2c3ccccc3nc3ccccc23)cc1O | 45.4 µM
43 | CN(O)C(=O)Cc1ccc(OCc2ccccc2)cc1 | 32.5 µM
44 | COc1ccc(CCNc2c3ccccc3nc3ccccc23)cc1OC | 17.9 µM
45 | O=C(NCc1ccc(Cl)cc1)C1CCN(S(=O)(=O)c2ccc(Br)s2)CC1 | 21.8 µM
46 | O=C(Cc1ccc(Oc2ccccc2)cc1)NO | 45 µM

Source: PubChem BioAssay AID602317 (Southern Research Specialized Biocontainment Screening …, 2012)
